PubChem BioAssay AID652046 (Broad Institute, 2013)
Inconclusive results are not listed. Calls of active or inactive are those of the source.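 The calls were made as follows: active = fitted curve falls past -35% activity change at a concentration no higher than twice the top tested dose; inconclusive = no clear call, values can overlap the other calls; inactive = the rest, including activity in the opposite direction.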

System: not listed separately
Assay: IL-1beta-stimulated NF-kB eGFP reporter inhibition, dose response, selectivity assay for EBV LMP1 NF-kB inhibitor project, cell-based, dsRed control, flow cytometry, dry powder (AID 652046)
Settings: IL-1beta-stimulated NF-kB eGFP reporter/dsRed, flow cytometry, 16 h; at 18 µM (top of the series)
Method in brief: (§1)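 Assay system: HEK293 cells with NF-κB-driven eGFP and constitutive dsRed reporters | Probe or stimulus: IL-1beta stimulation | Incubation: 16 h compound exposure, 37 °C | Measured by: Flow cytometry, scatter-gated live cells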
In the case of `Cc1cc(C(=O)Nc2ccc3c(c2)C(=O)N(C)[C@@H]2CC[C@H](CC(=O)NCc4ccc(-c5ccccc5)cc4)O[C@H]2CO3)no1`, the activity change, negative = inhibition is reported as -15.2% (inactive).

Same assay, conditions: IL-1beta-stimulated NF-kB eGFP reporter/dsRed, flow cytometry, 16 h; at 19.5 µM (top of the series)
For `CN1C(=O)c2cc(NS(C)(=O)=O)ccc2OC[C@@H]2O[C@@H](CC(=O)NCc3ccc(-c4ccccc4)cc3)CC[C@H]21`, the activity change, negative = inhibition was 10.3% (inactive). For `COCCNC(=O)C[C@@H]1C[C@H]2c3cc(N(C)C)ccc3O[C@H]2[C@H](CO)O1`, the activity change, negative = inhibition was -7.46% (inactive). In the case of `CN(C)c1ccc2c(c1)[C@@H]1C[C@@H](CC(=O)NCc3ccc(Oc4ccccc4)cc3)O[C@@H](CO)[C@@H]1O2`, the activity change, negative = inhibition is reported as 4.75% (inactive). With `COCCNC(=O)C[C@H]1CC[C@@H]2[C@H](COc3ccc(NC(=O)c4cc(C)on4)cc3C(=O)N2C)O1` the activity change, negative = inhibition was 1.68% (inactive). In the case of `CNC(=O)C[C@H]1CC[C@@H]2[C@H](COc3ccc(NC(=O)c4cc(C)on4)cc3C(=O)N2C)O1`, the activity change, negative = inhibition is reported as -2.16% (inactive). In the case of `CCNC(=O)C[C@H]1CC[C@@H]2[C@H](COc3ccc(NC(=O)c4cc(C)on4)cc3C(=O)N2C)O1`, the activity change, negative = inhibition is reported as 0.718% (inactive). For `CN(C)c1ccc2c(c1)[C@@H]1C[C@@H](CC(=O)N3CCc4ccccc4C3)O[C@@H](CO)[C@@H]1O2`, the activity change, negative = inhibition was 4.65% (inactive). In the case of `O=C(C[C@@H]1C[C@H]2c3cc(NS(=O)(=O)c4ccc(F)cc4)ccc3O[C@H]2[C@H](CO)O1)NCc1ccc(Oc2ccccc2)cc1`, the activity change, negative = inhibition is reported as 6.68% (inactive). For `COc1ccccc1CNC(=O)C[C@@H]1C[C@H]2c3cc(N(C)C)ccc3O[C@H]2[C@H](CO)O1`, the activity change, negative = inhibition was 2.93% (inactive). With `CN(C)c1ccc2c(c1)[C@@H]1C[C@@H](CC(=O)NCCc3ccccc3)O[C@@H](CO)[C@@H]1O2` the activity change, negative = inhibition was -4.63% (inactive). In the case of `CN(C)c1ccc2c(c1)[C@@H]1C[C@@H](CC(=O)NCc3ccc4c(c3)OCO4)O[C@@H](CO)[C@@H]1O2`, the activity change, negative = inhibition is reported as -8.36% (inactive). With `CCCNC(=O)C[C@H]1CC[C@@H]2[C@H](COc3ccc(NC(=O)c4cc(C)on4)cc3C(=O)N2C)O1` the activity change, negative = inhibition was 2% (inactive). In the case of `CN(C)c1ccc2c(c1)[C@@H]1C[C@@H](CC(=O)NCC3CC3)O[C@@H](CO)[C@@H]1O2`, the activity change, negative = inhibition is reported as -1.79% (inactive).

Same assay, conditions: IL-1beta-stimulated NF-kB eGFP reporter/dsRed, flow cytometry, 16 h; at 21 µM (top of the series)
With `Cc1cc(C(=O)Nc2ccc3c(c2)C(=O)N(C)[C@@H]2CC[C@H](CC(=O)NCc4ccc(-c5ccccc5)cc4)O[C@@H]2CO3)no1` the activity change, negative = inhibition was 4.6% (inactive). In the case of `Cc1cc(C(=O)Nc2ccc3c(c2)C(=O)N(C)[C@@H]2CC[C@H](CC(=O)N[C@@H](C)c4ccccc4)O[C@H]2CO3)no1`, the activity change, negative = inhibition is reported as 5.36% (inactive).

System: IL-1beta-stimulated NF-kB eGFP reporter/dsRed, flow cytometry, 16 h
Assay: as above
Settings: not given
Method in brief: as §1
`O=C(C[C@@H]1C[C@H]2c3cc(NC(=O)Nc4ccccc4F)ccc3O[C@H]2[C@H](CO)O1)NCc1ccc(Oc2ccccc2)cc1` showed an AC35 of 16.3 µM. `Cc1cc(C(=O)Nc2ccc3c(c2)C(=O)N(C)[C@@H]2CC[C@H](CC(=O)NC4CCCC4)O[C@H]2CO3)no1` gave an AC35 of 9.72 µM. Work on `O=C(Nc1ccc(C(F)(F)F)cc1)Nc1ccc2c(c1)[C@H]1C[C@@H](CC(=O)N3CCc4ccccc4C3)O[C@@H](CO)[C@H]1O2` yielded an AC35 of 12.7 µM. With `CN1C(=O)c2cc(NC(=O)Nc3ccccc3F)ccc2OC[C@@H]2O[C@@H](CC(=O)NCc3ccc(-c4ccccc4)cc3)CC[C@H]21` the AC35 was 0.14 µM. `O=C(C[C@@H]1C[C@H]2c3cc(NC(=O)NC4CCCC4)ccc3O[C@H]2[C@H](CO)O1)NCc1ccc(Oc2ccccc2)cc1` gave an AC35 of 17.1 µM. `CS(=O)(=O)Nc1ccc2c(c1)[C@@H]1C[C@@H](CC(=O)NCc3ccc(Oc4ccccc4)cc3)O[C@@H](CO)[C@@H]1O2` showed an AC35 of 0.664 µM. For `CN(C)c1ccc2c(c1)[C@@H]1C[C@@H](CC(=O)NCc3cc(F)ccc3F)O[C@@H](CO)[C@@H]1O2`, the AC35 was 2.23 µM. Work on `CN(C)c1ccc2c(c1)[C@@H]1C[C@@H](CC(=O)N3CCOCC3)O[C@@H](CO)[C@@H]1O2` yielded an AC35 of 2.09 µM. Compound `COc1ccccc1[C@]1(C)ON(c2ccccc2C(F)(F)F)C1=O` has an AC35 of 10.7 µM. `CN(C)c1ccc2c(c1)[C@@H]1C[C@@H](CC(=O)NCc3ccccc3F)O[C@@H](CO)[C@@H]1O2` showed an AC35 of 20.8 µM. Work on `Cc1cc(C(=O)Nc2ccc3c(c2)C(=O)N(C)[C@@H]2CC[C@H](CC(=O)N[C@H](C)c4ccccc4)O[C@H]2CO3)no1` yielded an AC35 of 15.9 µM. With `Nc1ccn([C@@H]2O[C@H](CO)[C@@H](O)C2O)c(=O)n1` (stereo partly drawn) the AC35 was 19.1 µM.
